Results published in ChEMBL document CHEMBL1122986, “Aldosterone antagonists. 1. Synthesis and activities of 6 beta,7 beta:15 beta,16 beta-dimethylene steroidal spirolactones” (J Med Chem, 1985).
Activity calls are given as the source filed them. The rule behind the calls is not given here.

Assays:
[1] = molecular target: T1, Mineralocorticoid receptor (Rattus norvegicus) (UniProt P22199); assay: Relative potency as antialdosterone activity compared to spironolactone 1 hr after oral administration; assay type: functional, organism-based
T1 sequence (whole entry): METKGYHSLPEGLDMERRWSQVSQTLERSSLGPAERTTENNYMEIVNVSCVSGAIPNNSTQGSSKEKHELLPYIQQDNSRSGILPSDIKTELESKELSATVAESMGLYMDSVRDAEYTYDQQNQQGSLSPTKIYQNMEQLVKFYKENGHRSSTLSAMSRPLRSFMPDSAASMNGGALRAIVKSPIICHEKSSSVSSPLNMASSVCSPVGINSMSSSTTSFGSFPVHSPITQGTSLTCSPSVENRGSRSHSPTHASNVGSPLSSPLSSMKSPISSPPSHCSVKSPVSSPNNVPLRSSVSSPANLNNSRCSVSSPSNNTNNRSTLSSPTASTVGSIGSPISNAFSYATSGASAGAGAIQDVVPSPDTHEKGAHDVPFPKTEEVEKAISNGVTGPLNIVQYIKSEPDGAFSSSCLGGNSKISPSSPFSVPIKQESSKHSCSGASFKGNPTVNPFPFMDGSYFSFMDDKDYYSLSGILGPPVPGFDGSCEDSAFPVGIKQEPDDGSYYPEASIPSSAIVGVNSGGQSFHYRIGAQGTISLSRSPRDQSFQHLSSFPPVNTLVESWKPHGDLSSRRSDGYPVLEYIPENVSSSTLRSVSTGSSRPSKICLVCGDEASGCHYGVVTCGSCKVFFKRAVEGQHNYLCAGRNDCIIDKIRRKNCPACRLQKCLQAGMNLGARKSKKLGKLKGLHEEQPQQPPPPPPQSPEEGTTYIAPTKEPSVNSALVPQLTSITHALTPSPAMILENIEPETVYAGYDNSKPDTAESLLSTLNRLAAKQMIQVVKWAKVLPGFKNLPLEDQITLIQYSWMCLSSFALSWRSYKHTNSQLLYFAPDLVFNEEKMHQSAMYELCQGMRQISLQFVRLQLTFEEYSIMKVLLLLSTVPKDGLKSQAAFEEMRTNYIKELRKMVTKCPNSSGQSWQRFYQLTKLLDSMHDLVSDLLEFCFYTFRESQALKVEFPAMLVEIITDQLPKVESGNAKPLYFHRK
Outline: (§1)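 Adrenalectomized Wistar rats (140–160 g) were maintained on fluocortolone caproate 1 mg/kg on the day of surgery and fluocortolone 10 mg/kg sc one day before testing. Rats were infused with saline-glucose (0.05% NaCl, 5% glucose) containing aldosterone 50 μg/L at 3 mL/h. Compounds were given orally 1 h before infusion at 6.7, 13.4 and 26.8 mg/kg. Hourly urine Na and K were measured by flame photometry over 10–15 h.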

[2] = molecular target: T2, Progesterone receptor (Oryctolagus cuniculus) (UniProt P06186); assay: Progestational activity in rabbit at 30.0 mg/kg oral dose; assay type: functional, organism-based; design: dose 30 mg/kg
T2 sequence (whole entry): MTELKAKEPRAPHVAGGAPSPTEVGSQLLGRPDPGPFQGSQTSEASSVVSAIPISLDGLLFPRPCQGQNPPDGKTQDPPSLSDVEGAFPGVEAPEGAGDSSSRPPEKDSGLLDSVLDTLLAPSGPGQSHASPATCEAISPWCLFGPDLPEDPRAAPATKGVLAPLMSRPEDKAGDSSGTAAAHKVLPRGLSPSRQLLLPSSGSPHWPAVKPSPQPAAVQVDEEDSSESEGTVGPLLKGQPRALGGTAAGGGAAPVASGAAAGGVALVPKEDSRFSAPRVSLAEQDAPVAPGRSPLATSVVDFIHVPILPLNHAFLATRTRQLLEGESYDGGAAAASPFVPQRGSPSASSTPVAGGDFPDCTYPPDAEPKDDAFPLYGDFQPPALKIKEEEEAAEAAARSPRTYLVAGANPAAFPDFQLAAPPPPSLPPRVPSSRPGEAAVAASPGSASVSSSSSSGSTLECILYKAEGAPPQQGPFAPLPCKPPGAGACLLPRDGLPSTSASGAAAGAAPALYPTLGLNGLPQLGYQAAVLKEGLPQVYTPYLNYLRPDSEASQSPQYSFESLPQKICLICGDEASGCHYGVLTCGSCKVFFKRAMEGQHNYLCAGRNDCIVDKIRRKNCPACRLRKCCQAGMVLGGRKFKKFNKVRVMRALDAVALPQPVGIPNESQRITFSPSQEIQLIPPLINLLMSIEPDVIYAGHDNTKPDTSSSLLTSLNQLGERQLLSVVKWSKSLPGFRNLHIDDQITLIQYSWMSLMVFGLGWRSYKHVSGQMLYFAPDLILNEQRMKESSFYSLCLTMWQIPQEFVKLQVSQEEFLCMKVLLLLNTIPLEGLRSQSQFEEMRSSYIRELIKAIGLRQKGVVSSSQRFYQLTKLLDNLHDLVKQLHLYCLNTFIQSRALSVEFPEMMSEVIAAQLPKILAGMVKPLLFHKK
Outline: (§2)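 Clauberg test in rabbits after oral administration, run by literature procedures. Doses are listed […], and the read-out is the McPhail index.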

[3] = molecular target: T2, Progesterone receptor (Oryctolagus cuniculus); assay: Binding affinity for rat progesterone receptor compared to progesterone
[4] = molecular target: T3, Androgen receptor (Rattus norvegicus) (UniProt P15207)
T3 sequence (whole entry): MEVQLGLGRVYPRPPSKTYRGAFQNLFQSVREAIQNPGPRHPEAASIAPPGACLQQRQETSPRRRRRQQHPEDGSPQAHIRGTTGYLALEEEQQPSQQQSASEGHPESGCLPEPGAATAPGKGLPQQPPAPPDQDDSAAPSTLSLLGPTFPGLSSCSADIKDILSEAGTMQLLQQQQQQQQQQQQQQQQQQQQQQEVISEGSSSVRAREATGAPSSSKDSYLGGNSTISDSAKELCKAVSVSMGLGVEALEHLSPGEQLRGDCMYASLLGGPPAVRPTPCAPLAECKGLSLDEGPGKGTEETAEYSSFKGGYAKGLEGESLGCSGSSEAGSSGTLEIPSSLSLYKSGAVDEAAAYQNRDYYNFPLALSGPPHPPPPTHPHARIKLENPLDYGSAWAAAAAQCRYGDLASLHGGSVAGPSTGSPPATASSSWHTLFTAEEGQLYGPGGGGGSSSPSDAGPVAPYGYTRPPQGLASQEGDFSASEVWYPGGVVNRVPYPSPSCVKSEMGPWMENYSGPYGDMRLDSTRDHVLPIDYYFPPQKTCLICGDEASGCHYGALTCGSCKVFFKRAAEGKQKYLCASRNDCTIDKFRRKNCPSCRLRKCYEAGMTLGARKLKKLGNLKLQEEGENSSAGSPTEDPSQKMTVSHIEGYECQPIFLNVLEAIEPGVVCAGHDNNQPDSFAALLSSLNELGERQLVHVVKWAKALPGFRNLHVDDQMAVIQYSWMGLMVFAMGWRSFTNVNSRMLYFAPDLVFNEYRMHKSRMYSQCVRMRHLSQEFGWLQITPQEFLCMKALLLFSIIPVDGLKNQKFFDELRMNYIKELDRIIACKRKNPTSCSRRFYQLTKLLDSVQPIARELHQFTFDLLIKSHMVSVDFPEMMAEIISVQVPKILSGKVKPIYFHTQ

[5] = molecular target: T1, Mineralocorticoid receptor (Rattus norvegicus); assay: Relative potency as antialdosterone activity compared to spironolactone 1 hr after oral administration; No activity; assay type: functional, organism-based; outline: as §1
[6] = molecular target: T3, Androgen receptor (Rattus norvegicus); assay: Binding affinity for rat androgen receptor compared to dihydrotestosterone; No affinity
[7] = molecular target: T2, Progesterone receptor (Oryctolagus cuniculus); assay: Binding affinity for rat progesterone receptor compared to progesterone; No affinity
[8] = molecular target: T1, Mineralocorticoid receptor (Rattus norvegicus); assay: Relative potency as antialdosterone activity compared to spironolactone 1 hr after oral administration; NA denotes no activity; assay type: functional, organism-based; outline: as §1
[9] = molecular target: T2, Progesterone receptor (Oryctolagus cuniculus); assay: Progestational activity in rabbit at 0.3 mg/kg oral dose; assay type: functional, organism-based; design: dose 0.3 mg/kg; outline: as §2
[10] = molecular target: T2, Progesterone receptor (Oryctolagus cuniculus); assay: Progestational activity in rabbit at 3.0 mg/kg oral dose; assay type: functional, organism-based; design: dose 3 mg/kg; outline: as §2
[11] = molecular target: T2, Progesterone receptor (Oryctolagus cuniculus); assay: Progestational activity in rabbit at 1.0 mg/kg oral dose; assay type: functional, organism-based; design: dose 1 mg/kg; outline: as §2

SMILES | MRP [1] | Competition factor [3] | MRP [5] | Competition factor [6] | also measured
CC12C(=CC(=O)C[C@@H]1S)C1CC1C1C2CCC2(C)C1C1CC1[C@@]21CCC(=O)O1 (some centres undefined) | > 100 | 5.8 |  |  | McPhail index [2]: 3.5; Competition factor [4]: 63
CC12CCC(=O)C=C1C1CC1C1C2CC(O)C2(C)C1C1CC1[C@@]21CCC(=O)O1 (some centres undefined) |  | 25 | inactive | inactive | 
CC12C=C(Cl)C(=O)C=C1C1CC1C1C2CCC2(C)C1C1CC1[C@@]21CCC(=O)O1 (some centres undefined) |  | 33 | inactive |  | 
CC12CCC(=O)C=C1C1CC1C1C2[C@H](O)CC2(C)C1C1CC1[C@@]21CCC(=O)O1 (some centres undefined) |  | 195 | inactive | inactive | 
CC(=O)S[C@H]1CC(=O)C=C2C3CC3C3C(CCC4(C)C3C3CC3[C@@]43CCC(=O)O3)C21C (some centres undefined) | 100 |  |  |  | Competition factor [7]: inactive
CC12C(=CC(=O)C[C@@H]1C#N)C1CC1C1C2CCC2(C)C1C1CC1[C@@]21CCC(=O)O1 (some centres undefined) |  |  |  |  | MRP [8]: inactive
CC12CCC(=O)C(Cl)=C1C1CC1C1C2CCC2(C)C1C1CC1[C@@]21CCC(=O)O1 (some centres undefined) |  |  | inactive |  | 
CS[C@H]1CC(=O)C=C2C3CC3C3C(CCC4(C)C3C3CC3[C@@]43CCC(=O)O3)C21C (some centres undefined) | 240 |  |  | inactive | McPhail index [2]: 3.8; Competition factor [7]: inactive
C=C1CC2(C)C(=CC1=O)C1CC1C1C2CCC2(C)C1C1CC1[C@@]21CCC(=O)O1 (some centres undefined) |  | 18 | inactive | inactive | 
C[C@H]1CC2(C)C(=CC1=O)C1CC1C1C2CCC2(C)C1C1CC1[C@@]21CCC(=O)O1 (some centres undefined) | 100 | 30 |  | inactive | 
CC12C=CC(=O)C=C1C1CC1C1C2CCC2(C)C1C1CC1[C@@]21CCC(=O)O1 (some centres undefined) | 745 | 6.5 |  |  | McPhail index [9]: 1; Competition factor [4]: 150; McPhail index [10]: 2.7; McPhail index [11]: 2.2
C[C@@H]1CC2(C)C(=CC1=O)C1CC1C1C2CCC2(C)C1C1CC1[C@@]21CCC(=O)O1 (some centres undefined) | < 100 | 105 |  | inactive | 
CC(=O)S[C@@H]1CC2=CC(=O)CC[C@]2(C)[C@H]2CC[C@@]3(C)[C@@H](CC[C@@]34CCC(=O)O4)[C@H]12 | 100 | 21 |  |  | 
C[C@H]1CC(=O)C=C2C3CC3C3C(CCC4(C)C3C3CC3[C@@]43CCC(=O)O3)C21C (some centres undefined) | 100 |  |  |  | Competition factor [4]: 70
CC1=CC2(C)C(=CC1=O)C1CC1C1C2CCC2(C)C1C1CC1[C@@]21CCC(=O)O1 (some centres undefined) |  | 35 | inactive |  | 
CC12C(=CC(=O)[C@@H]3C[C@@H]31)C1CC1C1C2CCC2(C)C1C1CC1[C@@]21CCC(=O)O1 (some centres undefined) | 520 | 2.1 |  |  | Competition factor [4]: 25
CC12C(=CC(=O)CC1O)C1CC1C1C2CCC2(C)C1C1CC1[C@@]21CCC(=O)O1 (some centres undefined) | 45 | 19 |  | inactive | 
C[C@]12CCC(=O)C=C1[C@@H]1C[C@@H]1[C@H]1[C@@H]3[C@@H]4C[C@@H]4[C@@]4(CCC(=O)O4)[C@@]3(C)CC[C@@H]12 | 685 | 2.7 |  |  | 
